OX1R antag-1: antagonists of human orexin 1 receptor; O43613; CHO/OX1R cells, Fluo-8 calcium fluorescence, orexin A; inhibition, % at 5 µM; 0.43% of 330,000 active;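 active = inhibition above its plate's threshold, mean inhibition of all tested compounds on the plate plus 3 SD, cut at about 37% in these data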
Target sequence (O43613 whole entry, looked up): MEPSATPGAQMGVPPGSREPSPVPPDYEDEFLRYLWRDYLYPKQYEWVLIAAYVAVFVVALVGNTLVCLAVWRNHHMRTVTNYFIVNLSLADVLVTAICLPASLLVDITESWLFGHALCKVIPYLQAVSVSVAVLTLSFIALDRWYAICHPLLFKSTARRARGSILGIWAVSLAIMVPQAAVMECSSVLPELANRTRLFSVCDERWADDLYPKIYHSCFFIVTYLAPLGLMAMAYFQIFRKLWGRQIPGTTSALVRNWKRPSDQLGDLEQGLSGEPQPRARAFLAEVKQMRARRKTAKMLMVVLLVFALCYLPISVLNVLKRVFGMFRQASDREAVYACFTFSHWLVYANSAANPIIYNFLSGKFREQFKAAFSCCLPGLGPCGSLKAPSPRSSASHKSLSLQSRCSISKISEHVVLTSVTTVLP
GPR7 antagonist: human neuropeptides B/W receptor 1 antagonism; GPR7-expressing cells, fluorescence antagonist assay; inhibition, % at 4.4 µM; 1.1% of 290,000 active; AID 1861; in the data active = inhibition above about 16%, passing the limit was not always enough;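 note: cells stimulated with the agonist NPW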
TAAR1 agonist: agonists of human TAAR1; AID 624467; 0.99% of 360,000 active; CHO RD-HGA16 TAAR1, Fluo-8 calcium fluorescence; vehicle wells 0%, saturating PEA agonist 100%; activation, % at 3 µM;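 active = activation above the mean activation of all test compounds in the run plus 3 SD, cut at about 38% in these data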
Target sequence (Q96RJ0 whole entry, looked up): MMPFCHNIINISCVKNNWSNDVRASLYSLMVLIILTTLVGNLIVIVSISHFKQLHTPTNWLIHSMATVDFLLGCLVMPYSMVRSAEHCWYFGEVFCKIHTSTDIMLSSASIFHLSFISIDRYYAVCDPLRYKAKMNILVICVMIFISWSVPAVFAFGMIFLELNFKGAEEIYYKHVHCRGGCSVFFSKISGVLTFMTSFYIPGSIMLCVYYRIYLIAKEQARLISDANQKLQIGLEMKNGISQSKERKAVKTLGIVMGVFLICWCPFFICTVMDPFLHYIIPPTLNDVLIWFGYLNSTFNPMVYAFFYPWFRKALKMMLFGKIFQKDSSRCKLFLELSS
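Test system: RD-HGA16 (CHO) cells co-expressing Gα16 and hTAAR1 / Benchmarks: DMSO vehicle as 0%, PEA at EC100 as 100% / Repeats: no replicates (n 1) / Measure: % activation from peak over basal fluorescence ratio, DMSO-to-PEA scaled / Timing: 17-24 h plating, Fluo-8 75 min 37 °C, 30 min RT / Technique: kinetic Fluo-8 calcium fluorescence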
CHO parental Ca: counter-screen: ATP calcium response change in parental CHO cells | parental CHO-K1, ATP-induced calcium, Fluo-8 fluorescence | inhibition, % at 5.6 µM | 0.63% of 330,000 active;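 active = inhibition above that plate's mean sample inhibition plus 3 SD, cut at about 26% in these data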
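Material: parental CHO cells / Compound: single nominal dose of 5.6 µM per compound / Signal: Fluo-8 fluorescence / Replicates: singlicate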
OX1R antag-2: OX1R (human) antagonism. OX1R-expressing cells, FRET antagonist read-out. 1.8% of 330,000 active. O43613. AID 485270. inhibition, % at 6.6 µM; in the data active = inhibition mostly above about 38%, no sharp cut-off; inactive = mostly below about 40%
TAAR1 antagonist: human TAAR1 antagonism. CHO RD-HGA16 TAAR1, Fluo-8 calcium fluorescence, antagonist. inhibition, % at 3 µM. 1.5% of 360,000 active. AID 624466;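 active = inhibition above a per-plate cutoff, the mean inhibition of test compounds on that plate plus 3 SD, cut at about 49% in these data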
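Material: RD-HGA16 CHO cells with stable hTAAR1 and Gα16; Dosing: single nominal final test compound concentration of 3 µM; Schedule: seeding 17-24 h prior, 75-min 37 °C, 30-min RT dye loading; Detection: kinetic Fluo-8 calcium fluorescence measurement; Measure: % inhibition from peak post-agonist over basal fluorescence ratio; Benchmarks: vehicle and agonist controls.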
TAAR1 nonsel count: counter-screen for TAAR1 antagonists: nonselective antagonists; inhibition, % at 3 µM; shares compounds with TAAR1 antagonist; 77% of 2,400 active; AID 651780; counterscreen cell line, calcium fluorescence, antagonist mode; in the data active = inhibition above about 22%;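 note: CHO-Ga16 host cells stimulated with ATP at an EC80 level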
TAAR1 ant conf: human TAAR1 antagonism, confirmed; inhibition, % at 3 µM; 40% of 2,400 active; AID 651785; shares compounds with TAAR1 antagonist; TAAR1-expressing cells, fluorescence antagonist read-out; in the data active = inhibition above about 49%;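 note: CHO-Ga16 host cells challenged with agonist PEA near its EC80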
Ga16 ag counter: nonselective Ga16 agonism, counter-screen; shares compounds with TAAR1 antagonist; Ga16-expressing cells, calcium fluorescence, agonist counterscreen; activation, % at 3 µM; 18% of 2,400 active; AID 651953; in the data active = activation above about 12%
TAAR1 ag counter: activates human TAAR1 in antagonist counter-screen | shares compounds with TAAR1 antagonist | activation, % at 3 µM | 2% of 2,400 active | hTAAR1 cell line, fluorescence activation, agonist mode; in the data active = activation above about 37%;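 note: CHO cells stably expressing TAAR1 with calcium dye readout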
Each line names hits and unclear results; the compound was inactive in the other large screens (follow-up assays come after a bar, where shown). The list is not random: actives were taken first. Their share in the collection is about 4.5%.

CCN(CC)S(=O)(=O)c1ccc(NC(=O)c2cc(-c3cccs3)nc3ccccc23)cc1	TAAR1 antagonist 60 | TAAR1 nonsel count 29 | TAAR1 ant conf inactive | Ga16 ag counter inactive | TAAR1 ag counter inactive
CC1(C(=O)O)CCN1C(=O)c1ccccc1F (stereo not drawn)	none (no result: OX1R antag-1, GPR7 antagonist, CHO parental Ca, OX1R antag-2)
COc1ccc(OC)c(NC(=O)C2CCCN(S(=O)(=O)c3cccc4nsnc34)C2)c1 (stereo not drawn)	none
O=C(CN(c1ccc2c(c1)OCCO2)S(=O)(=O)c1ccccc1)NCc1ccc(Cl)cc1	TAAR1 antagonist 75 | TAAR1 nonsel count 26 | TAAR1 ant conf 62 | Ga16 ag counter inactive | TAAR1 ag counter inactive
CCOC(=O)c1c2c(n(C)c1C)C(=O)C(=O)c1ccc(Br)cc1-2	none
CCCCN(C(=O)CSc1nnc(-c2ccccc2)o1)c1c(N)n(CCC)c(=O)[nH]c1=O	none (no result: GPR7 antagonist)
O=C(Nc1cc(S(=O)(=O)N2CCOCC2)ccc1O)c1ccc(NS(=O)(=O)c2ccc(Cl)s2)cc1	none
CN(C)C(=O)COC(=O)c1ccccc1OCC(=O)Nc1ccc(SC(F)F)cc1	TAAR1 antagonist 64 | TAAR1 nonsel count 32 | TAAR1 ant conf 51 | Ga16 ag counter inactive | TAAR1 ag counter inactive
COc1cc(C(=O)N/N=C/c2ccc(OC(=O)c3ccccc3Cl)cc2)ccc1O	TAAR1 antagonist 80 | TAAR1 nonsel count 30 | TAAR1 ant conf 58 | Ga16 ag counter inactive | TAAR1 ag counter inactive
COc1ccc(-c2csc(NC(=O)c3cccc(N4C(=O)CCC4=O)c3)n2)cc1OC	TAAR1 antagonist 65 (no result: GPR7 antagonist) | TAAR1 nonsel count inactive | TAAR1 ant conf inactive | Ga16 ag counter inactive | TAAR1 ag counter inactive
O=C(CCC1CCCCC1)Nc1ccc(C(=O)c2ccncc2)cc1	TAAR1 antagonist 66 | TAAR1 nonsel count 36 | TAAR1 ant conf 56 | Ga16 ag counter inactive | TAAR1 ag counter inactive
COc1cccc(NC(=O)c2cc(-c3ccc(C)o3)nc3ccccc23)c1	TAAR1 antagonist 55 | TAAR1 nonsel count 25 | TAAR1 ant conf inactive | Ga16 ag counter inactive | TAAR1 ag counter inactive
CCOC(=O)c1ccccc1OCc1cc(/C=N/NC(=O)c2ccncc2)ccc1OC	TAAR1 antagonist 77 | TAAR1 nonsel count 36 | TAAR1 ant conf 54 | Ga16 ag counter inactive | TAAR1 ag counter inactive
O=C1NCN(c2ccccc2)C12CCN(CCCC(c1ccc(F)cc1)c1ccc(F)cc1)CC2	OX1R antag-1 40, TAAR1 antagonist 78 | TAAR1 nonsel count 47 | TAAR1 ant conf inactive | Ga16 ag counter 20 | TAAR1 ag counter inactive
CCc1ccc(C(=O)Cn2cnc3cc([N+](=O)[O-])ccc3c2=O)cc1	none
CCOC(=O)C1(CCOC)CCN(C(=O)c2sccc2C)CC1	none
COc1cccc(CNn2c(-c3cccc(C)c3)nc3ccccc3c2=O)c1O	TAAR1 antagonist 54 | TAAR1 nonsel count inactive | TAAR1 ant conf inactive | Ga16 ag counter inactive | TAAR1 ag counter inactive
COc1ccc(CC(N)c2csc(Nc3ncccn3)n2)cc1 (stereo not drawn)	none (no result: OX1R antag-1, GPR7 antagonist, CHO parental Ca, OX1R antag-2)
Cc1ccc(CNC(=O)Nc2ccc3c(c2)N(C)C(=O)CS3)cc1	none
CCC(c1nnnn1-c1ccc2c(c1)OCCO2)N1CCN(C)CC1 (stereo not drawn)	none (no result: OX1R antag-1, GPR7 antagonist, CHO parental Ca, OX1R antag-2)
Nc1ccc(C(=O)N/N=C\c2ccc(OC(=O)c3ccccc3Cl)cc2)cc1	TAAR1 antagonist 68 | TAAR1 nonsel count 29 | TAAR1 ant conf 59 | Ga16 ag counter inactive | TAAR1 ag counter inactive
CC(C)NC(=O)c1cc(-n2cnnc2)ccc1Cl	none
CCOc1ccc(-c2csc(NC(=O)c3cccc(N4C(=O)CCC4=O)c3)n2)cc1	TAAR1 antagonist 68 | TAAR1 nonsel count 32 | TAAR1 ant conf inactive | Ga16 ag counter 12 | TAAR1 ag counter inactive
COc1cccc(CNC(=O)c2ccc(CS(=O)(=O)Cc3ccccc3C)o2)c1	none
O=C(Oc1ccc(/C=N/NC(=O)c2ccccc2O)cc1)c1ccccc1	TAAR1 antagonist 74 | TAAR1 nonsel count 38 | TAAR1 ant conf 68 | Ga16 ag counter inactive | TAAR1 ag counter inactive
CCOc1ccc2nc(NC(=O)c3ccco3)sc2c1	none
Cc1c(Cl)c([N+](=O)[O-])nn1Cc1ccc(C(=O)N/N=C\c2cccc(Br)c2)o1	TAAR1 antagonist 65 | TAAR1 nonsel count 35 | TAAR1 ant conf inactive | Ga16 ag counter inactive | TAAR1 ag counter inactive
O=C(N=Nc1c(O)[nH]c2ccccc12)c1cc(-c2ccc(F)cc2)n[nH]1	TAAR1 antagonist 65 | TAAR1 nonsel count inactive | TAAR1 ant conf inactive | Ga16 ag counter inactive | TAAR1 ag counter inactive
C=CCn1c(SCc2c(C)noc2C)nc2cc(C(=O)O)ccc2c1=O	TAAR1 antagonist 76 | TAAR1 nonsel count inactive | TAAR1 ant conf inactive | Ga16 ag counter inactive | TAAR1 ag counter inactive
COc1ccc(C)cc1N(CC(=O)NC1CCCC1)C(=O)Cn1nnc(-c2ccc(C)o2)n1	none (no result: OX1R antag-1, CHO parental Ca, OX1R antag-2)
O=S(=O)(Nc1cccnc1Cl)c1ccc2c(c1)OCCO2	none
C[C@@H]1CNC(=O)c2c(C(=O)N3CCN(c4ccccc4)CC3)ncn21	none (no result: OX1R antag-1, GPR7 antagonist, CHO parental Ca, OX1R antag-2)
O=C(CCNC(=O)c1ccc([N+](=O)[O-])cc1)NCc1ccccc1	none (no result: OX1R antag-1, GPR7 antagonist, CHO parental Ca, OX1R antag-2)
CCN(CC(=O)Nc1cccc(F)c1)CC(=O)Nc1ccccc1OC	none
COc1ccc(N(CC(=O)NCCSc2ccccn2)S(=O)(=O)c2ccccc2)c(OC)c1	OX1R antag-2 46, TAAR1 antagonist 50 | TAAR1 nonsel count 27 | TAAR1 ant conf inactive | Ga16 ag counter inactive | TAAR1 ag counter inactive
O=[N+]([O-])c1ccc(-c2cnc(NO)nc2)cc1	none
O=C(N/N=C/c1ccc(OC(=O)c2ccccc2Br)cc1)c1ccccn1	TAAR1 antagonist 52 | TAAR1 nonsel count 30 | TAAR1 ant conf inactive | Ga16 ag counter inactive | TAAR1 ag counter inactive
COc1ccc(NC(=O)c2cc(-c3ccccn3)nc3ccccc23)cc1S(=O)(=O)N(C)C	TAAR1 antagonist 69 (no result: GPR7 antagonist) | TAAR1 nonsel count 25 | TAAR1 ant conf inactive | Ga16 ag counter inactive | TAAR1 ag counter inactive
O=C(Cn1cnc2ccccc2c1=O)N1CCN(c2ccccc2)CC1	none
